Sampled rows, rich in hits. Any-hit rate of the full collection: about 2.5%.
TRPC4 act = activators of mouse TRPC4 channel; Q9QUQ5; HEK293 TRPC4beta/mu-opioid, Fluo4 calcium fluorescence; stronger effect = higher value; B-score at 10 µM; actives 0.49% (n = 310,000);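 active means B-score above 5 SD of library B-scores, and initial fluorescence ratio not above library mean plus 5 SD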;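 further: positive B-score marks a calcium rise read as TRPC4 activation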
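Incubation: 45 min room-temperature Fluo4 loading, 110 s read / System: HEK293 cells stably co-expressing mouse TRPC4beta and mu-opioid receptor / Signal: Fluo4 fluorescence, kinetic / Control set: buffer (low) and maximal DAMGO (high) / Measure: integrated baseline-normalised fluorescence ratio, converted to per-well B score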
TRPC6 activator = activators of mouse TRPC6 channel. HEK293-TRPC6 membrane potential dye fluorescence; stronger effect = higher value. B-score at 10 µM. AID 2550. Q61143. actives 0.13% (n = 310,000);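 active means B-score of the integrated fluorescence ratio above library mean plus 3 SD, and starting fluorescence ratio within library mean plus 5 SD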;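 further: higher score means more depolarization so channel activation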
Target sequence (Q61143 whole entry, looked up): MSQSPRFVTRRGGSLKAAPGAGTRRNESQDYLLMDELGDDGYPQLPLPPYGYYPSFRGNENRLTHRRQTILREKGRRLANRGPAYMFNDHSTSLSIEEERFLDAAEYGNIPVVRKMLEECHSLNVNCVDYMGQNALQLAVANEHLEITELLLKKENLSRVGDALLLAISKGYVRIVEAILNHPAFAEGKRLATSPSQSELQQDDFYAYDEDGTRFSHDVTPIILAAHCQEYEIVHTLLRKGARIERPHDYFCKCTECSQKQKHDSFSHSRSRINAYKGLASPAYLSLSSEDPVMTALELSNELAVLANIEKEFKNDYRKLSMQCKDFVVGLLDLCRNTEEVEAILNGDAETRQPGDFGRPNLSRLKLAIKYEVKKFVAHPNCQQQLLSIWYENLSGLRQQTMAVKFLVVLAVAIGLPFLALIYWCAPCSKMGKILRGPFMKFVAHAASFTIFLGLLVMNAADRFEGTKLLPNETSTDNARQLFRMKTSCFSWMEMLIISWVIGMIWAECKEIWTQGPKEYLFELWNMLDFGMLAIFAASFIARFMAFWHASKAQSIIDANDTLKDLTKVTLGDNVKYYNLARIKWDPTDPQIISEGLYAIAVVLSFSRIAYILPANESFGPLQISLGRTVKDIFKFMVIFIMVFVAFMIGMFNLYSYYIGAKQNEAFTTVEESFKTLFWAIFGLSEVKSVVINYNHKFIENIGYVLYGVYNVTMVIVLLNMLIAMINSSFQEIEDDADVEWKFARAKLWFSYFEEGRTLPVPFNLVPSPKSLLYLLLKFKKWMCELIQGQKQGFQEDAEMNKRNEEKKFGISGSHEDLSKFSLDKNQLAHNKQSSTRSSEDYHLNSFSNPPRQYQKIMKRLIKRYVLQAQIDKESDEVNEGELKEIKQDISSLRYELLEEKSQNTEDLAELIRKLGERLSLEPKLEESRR
Pemphigus Ab inh = inhibitors of pemphigus antibody binding to human desmoglein-3; AID 588358; actives 0.48% (n = 310,000); P32926; DSG3-coupled beads, scFv-anti-DSG3-GFP binding, flow cytometry; stronger effect = lower value; binding (percent of control), % at 10 µM;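 active means binding more than 3 SD below its plate's average and above zero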;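 further: hits lower antibody fragment binding to DSG3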
TRPC4 block = blocks the mouse TRPC4 cation channel. Q9QUQ5. HEK293 TRPC4beta/mu-opioid, DAMGO-evoked Fluo4 calcium flux; stronger effect = lower value. B-score at 10 µM. actives 0.39% (n = 300,000). AID 2247;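 active means B-score over 3 SD under the library average, no early fluorescence shift, positive overall ratio signal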
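System: stable TRPC4beta/mu-opioid receptor HEK293 cells; Dosing: single-point compound dosing; Measured by: Fluo4 Ca2+ flux fluorescence; Read-out basis: per-well B score of integrated baseline-normalized Fluo4 ratio.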
TRPC4 PAM = allosterically enhances the mouse TRPC4 cation channel; Q9QUQ5; AID 2227; HEK293 TRPC4beta/mu-opioid, DAMGO EC20, Fluo-4 Ca2+ flux; stronger effect = higher value; B-score at 10 µM; actives 0.42% (n = 310,000);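 active means B-score of calcium response area above 5 SD of library B-scores, with initial fluorescence ratio within 5 SD of library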;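 further: B-score of integrated fluorescence ratio over time as area under calcium response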
TRPC6 inhibitor = inhibitors of mouse TRPC6 channel | Q61143 | HEK293-TRPC6, membrane potential dye, ACh-evoked depolarization; stronger effect = lower value | B-score at 10 µM | actives 1.1% (n = 310,000) | AID 2553;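 active means B-score under library mean minus 3 SD, initial fluorescence not abnormally high, positive integrated signal ratio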;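 further: B-score derived from integrated fluorescence ratio over the kinetic read; more negative B-score means stronger inhibition of depolarization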
TRPC4 spec 2 = second check of whether TRPC6 inhibitors also affect mouse TRPC4 | shares compounds with TRPC6 inhibitor | actives 42% (n = 920) | AID 2776 | inhibition, % at 10 µM | HEK293 TRPC4/MOR, membrane potential dye fluorescence; channel activated by saturating DAMGO dose;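 active means compounds whose fluorescence signal differed from control wells by over 3 SD, either direction, in both duplicate plates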
TRPC4 spec = selectivity of TRPC6 inhibitors: effect on mouse TRPC4. activity change, negative = inhibition, % at 10 µM. AID 2777. shares compounds with TRPC6 inhibitor. HEK293 TRPC4/mu-opioid, membrane potential fluorescence. actives 61% (n = 920);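 active means rise or fall in signal beyond 3 SD of buffer-only wells in both replicate plates, either sign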;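 further: integrated kinetic ratio of fluorescence range over baseline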
HEK293 MPD ctr 2-1 = second check of TRPC6 inhibitor effects in parental HEK293 cells | shares compounds with TRPC6 inhibitor | parental HEK293 membrane potential dye fluorescence; maximal acetylcholine challenge after compound addition | signal change vs control, % at 10 µM | actives 31% (n = 920);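 active means membrane potential signal moving either way by over 3 SD of the maximum-effect control, in both duplicate plates, meaning non-specific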
HEK293 MPD ctr-1 = checks TRPC6 inhibitor effects in parental HEK293 cells. shares compounds with TRPC6 inhibitor. parental HEK293 membrane potential dye fluorescence. membrane potential signal change, % at 10 µM. actives 60% (n = 920);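 active means membrane potential signal shifting up or down by more than 3 SD of buffer-only wells, on both duplicate plates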
HEK293 MPD ctr-2 = parental HEK293 nonspecific activity of TRPC6 modulators; AID 488924; membrane potential signal change, % at 10 µM; actives 51% (n = 2,400); membrane potential dye fluorescence; shares compounds with TRPC6 inhibitor;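 active means membrane potential signal moves up or down beyond 5 SD from buffer-only wells, on both duplicate plates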
HEK293 MPD ctr 2-2 = second counter-screen for TRPC6 modulators: effect in parental HEK293 cells. shares compounds with TRPC6 inhibitor. membrane potential dye fluorescence; after compound, maximal acetylcholine stimulation. inhibition, % at 10 µM. actives 14% (n = 2,400). AID 488926;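 active means membrane potential signal drops by more than 5 SD from the mean control signal, in both duplicate plates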;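 further: plate controls were acetylcholine ECmax control wells for no effect and buffer only wells for full effect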
TRPC4 ctr mod = mouse TRPC4 off-target activity of TRPC6 modulators | shares compounds with TRPC6 inhibitor | HEK293 TRPC4/mu-opioid, membrane potential fluorescence | percent change from control (negative = decrease, positive = increase), % at 10 µM | actives 69% (n = 2,400);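 active means membrane potential signal moved up or down beyond 5 SD of buffer control wells, in both duplicate plates, actives on both sides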;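 further: plate controls were assay buffer wells for no effect and DAMGO maximal-effect wells for full effect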
TRPC4 ctr inh 2 = second check of whether TRPC6 modulators also affect mouse TRPC4. HEK293 TRPC4/mu-opioid, membrane potential dye fluorescence; stimulated with maximal-effect DAMGO. AID 488928. shares compounds with TRPC6 inhibitor. inhibition, % at 10 µM. actives 55% (n = 2,400);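 active means drop in membrane potential signal beyond 5 SD of the control wells in both duplicate plates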;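 further: TRPC4 counter screen for TRPC6 hits run under conditions tuned for TRPC6 not TRPC4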
TRPC6 inh conf = mouse TRPC6 inhibitor confirmation; shares compounds with TRPC6 inhibitor; HEK293-TRPC6, membrane potential dye, ACh-evoked depolarization; inhibition, % at 10 µM; actives 43% (n = 3,300); AID 488960;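 active means fluorescence ratio falls more than 5 SD below the full-stimulation control mean, in both duplicate runs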;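 further: integrated fluorescence ratio of peak minus minimum over baseline after agonist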
TRPC6 act confirm = mouse TRPC6 activator confirmation | activation, % at 10 µM | AID 488961 | HEK293-TRPC6 membrane potential dye fluorescence, FDSS | shares compounds with TRPC6 inhibitor | actives 11% (n = 2,800);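 active means ratio signal rise beyond 5 SD above unstimulated control wells' mean, seen in both duplicate runs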;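 further: plate controls were buffer EC0 wells for no effect and acetylcholine ECmax response for full effect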
* = called active by the depositor; i = inactive; . = not tested or not shown; + = active, no number.

SMILES	TRPC4 act	TRPC6 activator	Pemphigus Ab inh	TRPC4 block	TRPC4 PAM	TRPC6 inhibitor	HEK293 MPD ctr-2	HEK293 MPD ctr 2-2	TRPC4 ctr mod	TRPC4 ctr inh 2	TRPC6 inh conf	TRPC6 act confirm	others
O=C(CN1CCN(C(c2ccccc2)c2ccccc2)CC1)NCc1ccccc1	i	i	110	i	i	-5.5*	i	i	i	i	i	i
CCC(Cc1ccccc1)NC(=O)CCc1ccccc1 (configuration not stated)	i	i	82	i	i	i	.	.	.	.	.	.
COc1ccc2c(c1)C(C)=CC(C)(C)N2S(=O)(=O)c1ccc(NC(C)=O)cc1	i	14*	137	i	i	i	i	i	10%*	i	i	i
COc1ccc(NC(=S)N2CCCC(c3nc4ccc(C)cc4[nH]3)C2)cc1 (configuration not stated)	i	i	94	i	i	-6.5*	i	i	i	i	i	i
O=C(CSc1nncs1)Nc1nnc(-c2ccccc2)o1	i	i	99	i	i	i	.	.	.	.	.	.
CC(C)CCOC(=O)C[N+](C)(C)CCOC1CC2CCC1(C)C2(C)C (configuration not stated)	i	i	110	i	i	-5.7*	155%*	i	34%*	34%*	48%*	.
c1ccc(Nc2nc(NCc3ccco3)c3ccccc3n2)cc1	i	i	130	i	i	i	.	.	.	.	.	.
COCCNC(=O)C/C(C)=N/NC(=O)C(=O)NC1CCCCC1	i	i	100	i	i	i	.	.	.	.	.	.
CCCCN1C(=O)C(=O)N(CC(=O)NC2CCCc3ccccc32)C1=O (configuration not stated)	i	i	99	i	i	i	.	.	.	.	.	.
Cc1c(N(C)C)nc2ccccc2c1N	i	i	102	i	i	-10*	.	.	.	.	i	i	TRPC4 spec 2=44%*;TRPC4 spec=-18%*;HEK293 MPD ctr 2-1=i;HEK293 MPD ctr-1=-312%*
Cc1cccc(NC(=O)CCOc2ccccc2)c1	i	i	96	i	i	i	.	.	.	.	.	.
C/C=C/C=C/C(=O)N1CC[C@]23c4ccccc4N[C@H]4N(C)c5cccc6c5[C@]42CCN([C@H]6C2OC2(C)C)[C@H]13 (some centres not stated)	i	i	94	i	i	-6.5*	i	i	i	30%*	66%*	.
COc1ccc(CCNc2c3ccccc3nc3ccccc23)cc1OC	i	i	102	i	i	-6.8*	.	.	.	.	i	i	TRPC4 spec 2=68%*;TRPC4 spec=-24%*;HEK293 MPD ctr 2-1=i;HEK293 MPD ctr-1=-412%*
Cc1nc2c(cc1C#N)C(=O)c1ccccc1-2	i	i	112	i	i	-5*	-114%*	i	-22%*	i	i	i
CN(C)c1ccc(/C=N/N2C(=O)c3ccccc3C2=O)cc1	i	i	90	i	i	i	.	.	.	.	.	.
CCN1CCN(CCc2nc3cc([N+](=O)[O-])ccc3n2C)CC1	i	i	93	i	i	i	.	.	.	.	.	.
Cc1ccc(NC(=O)CC(O)(C(F)(F)F)C(F)(F)F)c(Br)c1	i	i	101	i	i	-6.1*	i	i	i	i	i	.
Cc1cccn2c(=O)c3cc(C(=O)NCCN4CCOCC4)c(=N)n(CCCN4CCOCC4)c3nc12	i	i	.	i	i	-5*	189%*	164%*	32%*	46%*	61%*	.
CCOc1ccc(-c2nnc(-c3ccccc3)n2-c2ccccc2)cc1	i	i	.	i	i	i	.	.	.	.	.	.
Cc1ccc2sc(N3CCN(CCNC(=O)c4ccco4)CC3)nc2c1C	i	i	99	i	i	i	.	.	.	.	.	.
CN1CCN(c2ccc(C(=O)c3ccc(Br)cc3)cc2[N+](=O)[O-])CC1	i	i	91	i	i	-5.9*	i	i	-13%*	43%*	i	i
CC(C)Cc1nnc(NC(=O)c2ccc(N3CCCC3=O)cc2)s1	i	i	122	i	i	i	.	.	.	.	.	.
O=C(CCNC(=O)c1ccc([N+](=O)[O-])cc1)NCc1cccs1	.	.	94	.	.	.	.	.	.	.	.	.
CC(=O)c1cnc(Nc2nc(C)c3ccccc3n2)nc1C	i	i	.	i	i	i	.	.	.	.	.	.
O=C(CN1CCCC1)N1c2ccccc2Sc2ccc(C(F)(F)F)cc21	i	i	103	i	i	-5.6*	i	i	12%*	i	53%*	.
COc1ccc(C(=O)Nc2ccc3oc(-c4cccnc4)nc3c2)cc1OC	i	i	104	i	i	i	.	.	.	.	.	.
